Results from ChEMBL document CHEMBL1129543, “Synthesis and evaluation of N-(phenylacetyl)trifluoromethanesulfonamides as anticonvulsant agents” (J Med Chem, 1996).
Calls of active or inactive are those of the source. The calls are words filed in the database; no cut-off is given here.

What was measured:
Mus musculus [1] = test: Anti-seizure activity was evaluated by Subcutaneous pentylenetetrazole seizure test at dose 100 mg/kg after 0.5 hours; +++ denotes antiseizure activity; assay type: functional, organism-based; design: dose 100 mg/kg
Outline: (§1)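 Phase I screen in mice: ip dosing at 30, 100, 300 and 600 mg/kg in 30% PEG 400, read 0.5 h and 4 h after. Pentylenetetrazol given sc at CD97 (85 mg/kg). Protection means no clonic spasm of at least 5 s over 30 min. Scored ++++ to + for 30 to 600 mg/kg.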

Mus musculus [2] = species on record: Mus musculus; test: Time to peak activity was evaluated by Maximal electroshock seizure test in hours; assay type: functional
Mus musculus [3] = test: Anti-seizure activity was evaluated by Neurologic toxicity (rotarod test) at dose 600 mg/kg after 4.0 hours; + denotes neurotoxicity; assay type: functional, organism-based; design: dose 600 mg/kg
Outline: (§2)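 Phase I neurotoxicity in mice by rotorod ataxia test. Compound given ip at 30, 100, 300 or 600 mg/kg in 30% PEG 400, read 0.5 h and 4 h after. Scored ++++ to + for toxicity at 30 to 600 mg/kg; - means no toxicity.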

Mus musculus [4] = test: Anti-seizure activity was evaluated by Maximal electroshock seizure (MES) test at dose 100 mg/kg after 0.5 hours; +++ denotes antiseizure activity; assay type: functional, organism-based; design: dose 100 mg/kg
Outline: (§3)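 Phase I screen in mice: ip injection at 30, 100, 300 and 600 mg/kg in 30% PEG 400 (0.01 mL/g). Test run 0.5 h and 4 h after dosing. 60-Hz AC, 50 mA, via corneal electrodes for 0.2 s. Protection means abolition of hind-leg tonic extension. Scored ++++ to + for activity at 30 to 600 mg/kg.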

Mus musculus [5] = test: Anti-seizure activity was evaluated by Subcutaneous pentylenetetrazole seizure test at dose 300 mg/kg after 4.0 hours; ++ denotes antiseizure activity; assay type: functional, organism-based; design: dose 300 mg/kg; outline: as §1
Mus musculus [6] = test: Median toxic dose was evaluated by […] through intraperitoneal administration; assay type: functional
Rattus norvegicus [7] = species on record: Rattus norvegicus; test: Protective index (TD50/ED50) was determined against scMet induced seizure in rat.; assay type: functional
Outline: (§4)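 Oral dosing in 30% PEG 400: phase IV in mice (0.01 mL/g), phase VI in Sprague-Dawley rats (0.004 mL/g). ED50/TD50 found as in phase II, at the stated time of peak effect. MES current 50 mA in mice, 150 mA in rats. Toxicity by rotorod in mice; positional sense, gait and stance in rats. PI = TD50/ED50.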

Mus musculus [8] = test: Anti-seizure activity was evaluated by Neurologic toxicity (rotarod test) at dose 300 mg/kg after 0.5 hours; ++ denotes antiseizure activity; assay type: functional, organism-based; design: dose 300 mg/kg; outline: as §2
Rattus norvegicus [9] = species on record: Rattus norvegicus; test: Protective index (TD50/ED50) was determined against MES induced seizure in rat.; assay type: functional; outline: as §4
Mus musculus [10] = test: Median effective dose was evaluated by subcutaneous pentylenetetrazole seizure test through intraperitoneal administration; assay type: functional
Outline: (§5)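 Phase II in mice, ip dosing in 30% PEG 400. Groups of 6-12 mice per dose until at least three points fall in 10-90% protection. […] MES: 50 mA, 0.2 s corneal. scMet: pentylenetetrazol 85 mg/kg sc.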

Mus musculus [11] = test: Median effective dose was evaluated by Maximal electroshock seizure test through intraperitoneal administration; assay type: functional; conditions: ip; outline: as §5
Mus musculus [12] = species on record: Mus musculus; test: Time to peak toxicity was evaluated by Maximal electroshock seizure test in hours; assay type: functional
Mus musculus [13] = test: Median Effective dose was evaluated by Subcutaneous pentylenetetrazole seizure test in mice by oral administration; assay type: functional
Mus musculus [14] = test: Time to peak effect in mice was evaluated by Maximal electroshock seizure (MES) test in hours by oral administration; assay type: functional
Outline: (§6)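 Oral dosing in 30% PEG 400: phase IV in mice (0.01 mL/g), phase VI in Sprague-Dawley rats (0.004 mL/g). ED50/TD50 found as in phase II, at the stated time of peak effect. MES current 50 mA in mice, 150 mA in rats. PTZ sc 85 mg/kg in mice, 70 mg/kg in rats. Toxicity by rotorod in mice; positional sense, gait and stance in rats. PI = TD50/ED50.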

Mus musculus [15] = test: Time to peak effect in mice was evaluated by Subcutaneous pentylenetetrazole seizure test in hours by oral administration; assay type: functional; outline: as §6
Mus musculus [16] = test: Inhibition of seizures induced in mice by a convulsant dose of strychnine through ip administration; assay type: functional
Outline: (§7)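 Phase V differentiation in mice: test drug given ip at time of peak therapeutic effect, then the CD₉₇ of each convulsant (picrotoxin, bicuculline, strychnine) given ip as a 0.5% solution; observation 30 min for bicuculline and strychnine, 45 min for picrotoxin. Drug in 30% PEG 400, 0.01 mL/g. ED₅₀ with 95% confidence intervals from ≥3 points in the 10-90% protection range, groups of 6-12 mice.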

Mus musculus [17] = test: Inhibition of seizures induced in mice by a convulsant dose of bicuculline through ip administration; assay type: functional; outline: as §7
Rattus norvegicus [18] = test: Time to peak effect in Rats was evaluated by Subcutaneous pentylenetetrazole seizure test in hours by oral administration; assay type: functional; outline: as §6
Rattus norvegicus [19] = test: Time to peak effect in Rats was evaluated by Neurologic toxicity (rotarod test) in hours by oral administration; assay type: functional
Mus musculus [20] = test: Time to peak effect in mice was evaluated by Neurologic toxicity (rotarod test) in hours by oral administration; assay type: functional
Outline: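 Oral dosing in mice in 30% PEG 400 (0.01 mL/g). Neurologic deficit was scored by the rotorod ataxia test, and the time of peak effect was given in hours.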

Mus musculus [21] = species on record: Mus musculus; test: Median hypnotic dose was evaluated by loss of righting reflex; assay type: functional
Rattus norvegicus [22] = test: Median Effective dose was evaluated by Subcutaneous pentylenetetrazole seizure test in Rats by oral administration; assay type: functional
Rattus norvegicus [23] = test: Time to peak effect in Rats was evaluated by Maximal electroshock seizure (MES) test in hours by oral administration; assay type: functional; outline: as §6
Mus musculus [24] = test: Anti-seizure activity was evaluated by Maximal electroshock seizure (MES) test at dose 300 mg/kg after 0.5 hours; ++ denotes antiseizure activity; assay type: functional, organism-based; design: dose 300 mg/kg; outline: as §3
Mus musculus [25] = test: Anti-seizure activity was evaluated by Neurologic toxicity (rotarod test) at dose 600 mg/kg after 0.5 hours; + denotes neurotoxicity; assay type: functional, organism-based; design: dose 600 mg/kg; outline: as §2
Mus musculus [26] = test: Anti-seizure activity was evaluated by Neurologic toxicity (rotarod test) at dose 300 mg/kg after 4.0 hours; ++ denotes antiseizure activity; assay type: functional, organism-based; design: dose 300 mg/kg; outline: as §2
Mus musculus [27] = test: Inhibition of picrotoxin-induced seizures in mice by ip administration at 55-100 mg/kg (g= Maximum 62.5% protection); assay type: functional, organism-based; outline: as §7
Mus musculus [28] = test: Median lethal dose was evaluated by mortality after 24 hr through ip injection administration; assay type: functional
Outline: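 Mice were dosed ip in 30% PEG 400. Mortality was scored 24 h after injection in groups of eight. The 24-h LD₅₀ was derived as for the ED₅₀/TD₅₀, with 95% confidence intervals.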

Mus musculus [29] = test: Inhibition of seizures induced in mice by a convulsant dose of strychnine through ip administration; f=No protection up to 100 mg/kg; assay type: functional, organism-based; design: dose 100 mg/kg
Outline: (§8)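 Convulsant (bicuculline, picrotoxin, strychnine or PTZ) given at CD97 as a 0.5% solution. Observed 30 min (45 min for picrotoxin). PI uses ip mouse TD50.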

Mus musculus [30] = test: Inhibition of seizures induced in mice by a convulsant dose of up to 100 mg/kg; assay type: functional, organism-based; design: dose 100 mg/kg; outline: as §8
Mus musculus [31] = test: Median Effective dose was evaluated by Maximal electroshock seizure (MES) test in mice by oral administration; assay type: functional
Rattus norvegicus [32] = test: […] was evaluated by […] by oral administration up to 3000 mg/kg; assay type: functional, organism-based; design: dose 3000 mg/kg
Mus musculus [33] = test: Median Effective dose was evaluated by Subcutaneous pentylenetetrazole seizure test in mice by oral administration; c=No protection up to 300 mg/kg; assay type: functional, organism-based; design: dose 300 mg/kg; outline: as §6
Rattus norvegicus [34] = test: Median Effective dose was evaluated by Subcutaneous pentylenetetrazole seizure test in Rats by oral administration up to 800 mg/kg;d= no protection; assay type: functional, organism-based; design: dose 800 mg/kg; outline: as §6
Mus musculus [35] = test: Median effective dose was evaluated by subcutaneous pentylenetetrazole seizure test through up to 300 mg/kg; g=no protection up to 33 mg/kg; assay type: functional, organism-based
Mus musculus [36] = test: […] was evaluated by Neurologic toxicity (rotarod test) in mice by oral administration; assay type: functional; outline: as §6
Rattus norvegicus [37] = test: Median Effective dose was evaluated by Maximal electroshock seizure (MES) test in Rats by oral administration; assay type: functional

Row | SMILES | Activity (Mus musculus [1]) | TPE (Mus musculus [2]) | TD50 (Mus musculus [6]) [mg/kg] | PI (Rattus norvegicus [7]) | PI (Rattus norvegicus [9]) | ED50 (Mus musculus [10]) [mg/kg] | ED50 (Mus musculus [11]) [mg/kg] | TPE (Mus musculus [12]) | TPE (Mus musculus [14]) [h] | TPE (Mus musculus [15]) [h] | TPE (Rattus norvegicus [18]) [h] | TPE (Rattus norvegicus [19]) [h] | TPE (Mus musculus [20]) [h] | HD50 (Mus musculus [21]) [mg/kg] | TPE (Rattus norvegicus [23]) [h] | also measured
1 | O=C(Cc1cccc(Cl)c1)NS(=O)(=O)C(F)(F)F | Antiseizure activity | 2 | 249 | 7.2 | 37 | 35 | 6.8 | 0.5 | – | – | – | – | – | – | – | Activity (Mus musculus [3]): Antiseizure activity; Activity (Mus musculus [4]): Antiseizure activity; Activity (Mus musculus [5]): Antiseizure activity; Activity (Mus musculus [8]): Antiseizure activity
2 | CCCC(CCC)C(=O)O [VALPROIC ACID] | – | 0.25 | – | – | – | 149 | – | 0.25 | 1 | 1 | 0.5 | 1 | 2 | 885 | 0.5 | ED50 (Mus musculus [13]): 388 mg/kg; ED50 (Mus musculus [16]): 387 mg/kg; ED50 (Mus musculus [17]): 360 mg/kg; ED50 (Rattus norvegicus [22]): 180 mg/kg
3 | O=C(Cc1ccc(Cl)cc1)NS(=O)(=O)C(F)(F)F | Antiseizure activity | 4 | 206 | 4.2 | 27 | 49 | 7.6 | 4 | – | – | – | – | – | – | – | Activity (Mus musculus [24]): Antiseizure activity; Activity (Mus musculus [25]): Antiseizure activity; Activity (Mus musculus [26]): Antiseizure activity
4 | O=C1NC(=O)C(c2ccccc2)(c2ccccc2)N1 [PHENYTOIN] | – | 2 | – | – | – | – | – | 2 | 2 | 2 | 4 | 0.5 | 2 | 178 | 4 | ED50 (Mus musculus [27]): Active; LD50 (Mus musculus [28]): 230 mg/kg; ED50 (Mus musculus [29]): inactive; ED50 (Mus musculus [30]): inactive; ED50 (Mus musculus [31]): 9 mg/kg; TD50 (Rattus norvegicus [32]): inactive; ED50 (Mus musculus [33]): inactive; ED50 (Rattus norvegicus [34]): inactive; ED50 (Mus musculus [35]): inactive; TD50 (Mus musculus [36]): 87 mg/kg; ED50 (Rattus norvegicus [37]): 30 mg/kg
